From ChEMBL document CHEMBL1132785, “Optimising inhibitors of trypanothione reductase using solid-phase chemistry” (Bioorg Med Chem Lett, 2000)

What follows are compounds tested against Trypanothione reductase (Trypanosoma cruzi, UniProt P28593) (assay: The compound was evaluated for inhibition of trypanothione reductase enzyme).
Method in brief: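 Substrate oxidised trypanothione at six levels spanning 0.25–5 × Km, with inhibitor at four experimentally chosen concentrations. Each condition run in triplicate. Ki obtained by fitting rates to the noncompetitive inhibition equation v = Vmax[S]/(1+[I]/Ki)/(Km+[S]).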

Sequence of Trypanothione reductase (P28593 whole entry): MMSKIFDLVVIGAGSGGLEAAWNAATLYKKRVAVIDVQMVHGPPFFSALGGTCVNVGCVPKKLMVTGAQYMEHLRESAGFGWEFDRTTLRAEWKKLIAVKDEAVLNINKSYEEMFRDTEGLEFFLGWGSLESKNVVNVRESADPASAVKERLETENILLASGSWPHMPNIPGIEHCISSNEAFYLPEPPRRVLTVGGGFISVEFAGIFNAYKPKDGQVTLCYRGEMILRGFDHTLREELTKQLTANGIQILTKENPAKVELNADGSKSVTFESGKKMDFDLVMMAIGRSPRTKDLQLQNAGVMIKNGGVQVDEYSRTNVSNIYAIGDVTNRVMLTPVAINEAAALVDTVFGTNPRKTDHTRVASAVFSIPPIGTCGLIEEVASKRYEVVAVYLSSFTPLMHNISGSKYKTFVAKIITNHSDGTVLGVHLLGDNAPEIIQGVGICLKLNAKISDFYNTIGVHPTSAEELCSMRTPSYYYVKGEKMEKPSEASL

| SMILES | Ki [nM] |
| --- | --- |
| O=C(NCCCNCCCCNCCCNC(=O)c1cnc2cc(C(F)(F)F)ccc2c1O)c1cnc2cc(C(F)(F)F)ccc2c1O | 750 |
| O=C(Cc1c[nH]c2ccccc12)NCCCNCCCCNCCCNC(=O)Cc1c[nH]c2ccccc12 | 390 |
| O=C(CCCc1c[nH]c2ccccc12)NCCCNCCCCNCCCNC(=O)CCCc1c[nH]c2ccccc12 | 1260 |
| COc1ccc2[nH]cc(CC(=O)NCCCNCCCCNCCCNC(=O)Cc3c[nH]c4ccc(OC)cc34)c2c1 | 280 |
| O=C(NCCCCNCCCNC(=O)c1cnc2cc(C(F)(F)F)ccc2c1O)c1cnc2cc(C(F)(F)F)ccc2c1O | 850 |
| O=C(CCc1ccc(O)c(O)c1)NCCCNCCCCNCCCNC(=O)CCc1ccc(O)c(O)c1 [KUKOAMINE A] | 1390 |
| O=C(CCc1c[nH]c2ccccc12)NCCCNCCCCNCCCNC(=O)CCc1c[nH]c2ccccc12 | 350 |
| O=C(Cc1c[nH]c2ccc(Br)cc12)NCCCNCCCCNCCCNC(=O)Cc1c[nH]c2ccc(Br)cc12 | 76 |
